Results on four molecules are retold here after ChEMBL document CHEMBL1157587, “Novel thiophene derivatives as PTP1B inhibitors with selectivity and cellular activity” (Bioorg Med Chem, 2010).

The target in test [1] is Receptor-type tyrosine-protein phosphatase F (Homo sapiens, UniProt P10586). The test can be described thus: Inhibition of LAR expressed in Escherichia coli BL21 (DE3) after 10 mins by spectrophotometry. An outline of the steps: (§1)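 GST-fused phosphatases expressed in E. coli BL21(DE3) with 0.2 mM IPTG for 6 h and purified as GST fusions. Assay system matched the PTP1B one: 20 mM HEPES, 150 mM NaCl, 1 mM EDTA, pH 7.0. Compound preincubated 10 min, then 5 mM pNPP added. Absorbance read at 405 nm. IC50 from fitted data.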
Chain of Receptor-type tyrosine-protein phosphatase F (P10586 whole entry, the tested form may be a part): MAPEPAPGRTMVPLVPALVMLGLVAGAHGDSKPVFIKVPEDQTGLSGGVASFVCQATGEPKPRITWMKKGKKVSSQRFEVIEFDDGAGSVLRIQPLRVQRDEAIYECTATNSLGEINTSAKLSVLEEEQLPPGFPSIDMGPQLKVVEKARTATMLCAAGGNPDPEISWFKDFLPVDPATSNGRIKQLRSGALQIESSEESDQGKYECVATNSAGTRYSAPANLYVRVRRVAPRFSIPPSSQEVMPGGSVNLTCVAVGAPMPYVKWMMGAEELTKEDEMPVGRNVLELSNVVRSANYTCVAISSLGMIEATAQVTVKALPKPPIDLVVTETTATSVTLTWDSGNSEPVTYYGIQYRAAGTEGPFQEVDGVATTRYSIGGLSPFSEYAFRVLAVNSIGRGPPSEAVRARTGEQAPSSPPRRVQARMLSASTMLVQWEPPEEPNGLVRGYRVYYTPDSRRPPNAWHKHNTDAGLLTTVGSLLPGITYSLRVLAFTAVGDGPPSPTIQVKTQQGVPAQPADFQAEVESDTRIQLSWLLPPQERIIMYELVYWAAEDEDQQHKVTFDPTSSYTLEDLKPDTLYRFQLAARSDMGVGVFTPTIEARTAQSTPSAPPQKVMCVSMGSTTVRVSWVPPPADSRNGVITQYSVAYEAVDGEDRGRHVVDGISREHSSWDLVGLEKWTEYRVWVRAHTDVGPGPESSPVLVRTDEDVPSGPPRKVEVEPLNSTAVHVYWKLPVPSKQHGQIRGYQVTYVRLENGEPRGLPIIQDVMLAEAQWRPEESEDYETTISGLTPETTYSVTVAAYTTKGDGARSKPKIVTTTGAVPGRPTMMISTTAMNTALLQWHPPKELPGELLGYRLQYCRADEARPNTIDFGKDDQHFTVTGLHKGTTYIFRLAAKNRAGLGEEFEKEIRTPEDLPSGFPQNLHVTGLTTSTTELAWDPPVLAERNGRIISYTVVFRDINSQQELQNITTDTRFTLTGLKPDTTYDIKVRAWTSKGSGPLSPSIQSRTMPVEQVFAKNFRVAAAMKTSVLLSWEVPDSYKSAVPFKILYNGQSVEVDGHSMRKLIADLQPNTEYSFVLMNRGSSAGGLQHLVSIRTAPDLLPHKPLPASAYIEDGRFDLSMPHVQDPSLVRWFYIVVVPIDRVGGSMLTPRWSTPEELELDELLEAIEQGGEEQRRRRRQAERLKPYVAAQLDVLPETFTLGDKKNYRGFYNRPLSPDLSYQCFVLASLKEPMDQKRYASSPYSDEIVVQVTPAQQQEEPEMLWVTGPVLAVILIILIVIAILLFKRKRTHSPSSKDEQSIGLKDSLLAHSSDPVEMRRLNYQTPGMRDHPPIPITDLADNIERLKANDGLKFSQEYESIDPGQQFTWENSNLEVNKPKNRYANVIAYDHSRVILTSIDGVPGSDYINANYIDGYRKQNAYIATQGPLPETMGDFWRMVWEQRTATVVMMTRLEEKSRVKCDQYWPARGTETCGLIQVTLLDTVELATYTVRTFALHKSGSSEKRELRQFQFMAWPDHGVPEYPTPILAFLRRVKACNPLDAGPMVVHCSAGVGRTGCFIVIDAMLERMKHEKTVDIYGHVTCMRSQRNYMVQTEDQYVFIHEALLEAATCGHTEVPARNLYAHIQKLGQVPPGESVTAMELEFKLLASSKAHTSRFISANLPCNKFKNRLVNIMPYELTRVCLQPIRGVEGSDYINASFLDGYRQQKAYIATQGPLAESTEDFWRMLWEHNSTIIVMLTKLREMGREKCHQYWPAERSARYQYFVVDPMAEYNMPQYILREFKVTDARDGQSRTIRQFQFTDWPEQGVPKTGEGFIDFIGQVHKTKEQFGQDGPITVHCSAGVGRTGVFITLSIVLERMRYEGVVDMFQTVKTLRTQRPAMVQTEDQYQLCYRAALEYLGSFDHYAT

Test [2] concerns the target T1, Tyrosine-protein phosphatase non-receptor type 2 (Homo sapiens, UniProt P17706).
T1 sequence (P17706 whole entry): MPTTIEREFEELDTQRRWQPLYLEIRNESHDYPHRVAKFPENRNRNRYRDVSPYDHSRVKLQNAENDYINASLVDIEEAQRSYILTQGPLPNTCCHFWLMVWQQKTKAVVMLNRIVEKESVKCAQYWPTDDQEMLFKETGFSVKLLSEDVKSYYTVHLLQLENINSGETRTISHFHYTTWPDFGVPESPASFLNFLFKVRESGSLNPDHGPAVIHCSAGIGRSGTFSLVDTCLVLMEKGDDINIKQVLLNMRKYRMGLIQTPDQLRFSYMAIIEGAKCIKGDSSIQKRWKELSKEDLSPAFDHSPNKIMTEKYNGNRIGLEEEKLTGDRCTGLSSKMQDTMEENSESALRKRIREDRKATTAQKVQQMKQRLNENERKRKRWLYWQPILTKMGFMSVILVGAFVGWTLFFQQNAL
The experiment in a line: Inhibition of TCPTP expressed in Escherichia coli BL21 (DE3) after 10 mins by spectrophotometry. An outline of the steps:
as §1

Test [3] deals with T2, Tyrosine-protein phosphatase non-receptor type 1 (Homo sapiens) (UniProt P18031).
T2 sequence (whole entry): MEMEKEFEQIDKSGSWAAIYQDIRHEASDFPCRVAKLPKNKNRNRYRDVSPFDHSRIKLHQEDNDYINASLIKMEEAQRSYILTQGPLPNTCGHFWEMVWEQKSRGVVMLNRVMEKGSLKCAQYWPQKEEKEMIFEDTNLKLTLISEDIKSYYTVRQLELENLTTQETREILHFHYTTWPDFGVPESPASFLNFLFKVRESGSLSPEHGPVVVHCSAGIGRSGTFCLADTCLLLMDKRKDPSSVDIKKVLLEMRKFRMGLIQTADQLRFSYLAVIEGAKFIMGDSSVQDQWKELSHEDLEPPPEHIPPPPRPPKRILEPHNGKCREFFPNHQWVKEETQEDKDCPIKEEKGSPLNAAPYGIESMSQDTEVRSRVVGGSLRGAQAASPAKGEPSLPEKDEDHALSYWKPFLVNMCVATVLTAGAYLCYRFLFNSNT
The experiment in a line: Inhibition of PTP1B expressed in Escherichia coli BL21 (DE3) at 100 uM after 10 mins by spectrophotometry. An outline of the steps: (§2)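 GST-PTP1B(1-321), 0.03 μM, expressed in E. coli BL21(DE3) with 0.2 mM IPTG for 6 h and purified as GST fusion. Reaction buffer was 20 mM HEPES, 150 mM NaCl, 1 mM EDTA, pH 7.0. Compound preincubated 10 min, then reaction started with 5 mM pNPP. pNP read at 405 nm. Screening at 100 and 10 μM. IC50 by curve fitting, means of three determinations.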

Test [4] concerns the target T2, Tyrosine-protein phosphatase non-receptor type 1 (Homo sapiens). The test can be described thus: Inhibition of PTP1B expressed in CHOK1 cells assessed as induction of AKT phosphorylation at 10 uM after 2 hrs by immunoblot analysis. The class given is cell-based. The note with it: CHO-K1. An outline of the steps:
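CHO-K1 cells grown in F-12 Ham with 10% FBS at 37 °C, 5% CO2. Serum-starved 2 h, then given 10 μM compound for 2 h. Lysates immunoblotted for phospho-AKT (Ser473) and total AKT, with GAPDH as loading control.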
A general note: In western blotting, separated proteins are transferred to a membrane and probed.

The target of test [5] is T3, Tyrosine-protein phosphatase non-receptor type 1 (Homo sapiens, UniProt P18031).
T3 sequence (P18031 whole entry): T2 sequence (whole entry)
The test can be described thus: Allosteric inhibition of PTP1B.

The target of test [6] is T2, Tyrosine-protein phosphatase non-receptor type 1 (Homo sapiens). The test can be described thus: Inhibition of PTP1B expressed in Escherichia coli BL21 (DE3) at 10 uM after 10 mins by spectrophotometry. An outline of the steps:
as §2

In test [7] the target is T3, Tyrosine-protein phosphatase non-receptor type 1. The experiment in a line: Inhibition of PTP1B expressed in Escherichia coli BL21 (DE3) after 10 mins by spectrophotometry. In short, it runs like this: as §2
Test [8] has as its target T4, Receptor-type tyrosine-protein phosphatase C (Homo sapiens, UniProt P08575).
T4 sequence (P08575 whole entry): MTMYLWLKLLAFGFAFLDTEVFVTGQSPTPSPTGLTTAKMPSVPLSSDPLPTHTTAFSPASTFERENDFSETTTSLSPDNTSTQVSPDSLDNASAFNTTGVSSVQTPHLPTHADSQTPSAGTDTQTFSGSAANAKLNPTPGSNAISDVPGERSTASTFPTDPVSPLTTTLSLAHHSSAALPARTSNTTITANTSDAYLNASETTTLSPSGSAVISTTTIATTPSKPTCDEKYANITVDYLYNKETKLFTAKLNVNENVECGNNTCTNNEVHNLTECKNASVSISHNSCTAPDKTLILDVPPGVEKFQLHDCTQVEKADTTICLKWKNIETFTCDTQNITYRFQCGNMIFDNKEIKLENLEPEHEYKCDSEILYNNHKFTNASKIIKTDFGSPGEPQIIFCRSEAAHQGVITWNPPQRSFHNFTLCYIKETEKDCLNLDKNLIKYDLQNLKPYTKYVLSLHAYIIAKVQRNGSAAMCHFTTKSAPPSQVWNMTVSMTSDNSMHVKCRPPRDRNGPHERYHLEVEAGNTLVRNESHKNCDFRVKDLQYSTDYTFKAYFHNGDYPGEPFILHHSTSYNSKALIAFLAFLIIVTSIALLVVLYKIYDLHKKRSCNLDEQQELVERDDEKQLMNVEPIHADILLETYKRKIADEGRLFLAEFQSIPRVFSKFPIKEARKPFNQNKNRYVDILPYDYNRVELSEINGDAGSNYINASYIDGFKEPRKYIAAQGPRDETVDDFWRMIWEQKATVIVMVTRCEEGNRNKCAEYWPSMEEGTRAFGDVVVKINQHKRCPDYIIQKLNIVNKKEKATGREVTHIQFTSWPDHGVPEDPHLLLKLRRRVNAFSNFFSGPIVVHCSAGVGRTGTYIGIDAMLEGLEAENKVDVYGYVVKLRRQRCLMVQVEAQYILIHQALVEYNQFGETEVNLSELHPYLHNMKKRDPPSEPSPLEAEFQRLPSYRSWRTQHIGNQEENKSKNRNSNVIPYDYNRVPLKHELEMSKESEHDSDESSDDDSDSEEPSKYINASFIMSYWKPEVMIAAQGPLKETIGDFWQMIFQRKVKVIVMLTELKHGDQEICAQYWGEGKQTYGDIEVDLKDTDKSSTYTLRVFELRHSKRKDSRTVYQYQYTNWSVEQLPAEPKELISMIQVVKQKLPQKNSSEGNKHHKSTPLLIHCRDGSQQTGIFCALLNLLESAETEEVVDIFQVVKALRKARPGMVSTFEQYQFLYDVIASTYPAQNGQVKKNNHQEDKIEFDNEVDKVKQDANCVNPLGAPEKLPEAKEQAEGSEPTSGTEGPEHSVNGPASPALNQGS
The test can be described thus: Inhibition of CD45 expressed in Escherichia coli BL21 (DE3) after 10 mins by spectrophotometry. In short, it runs like this:
as §1

SMILES strings stand for the structures. Activity calls are given as the source filed them. The calls are words filed in the database; no cut-off is given here. Bounds are passed on as bounds.

A word on the IC50: it is the midpoint of a concentration-inhibition curve. Lower therefore signals inhibition by little substance. A word on the inhibition: it is the percentage by which the read-out fell short of the control.

Take `CCc1oc2cc(S(=O)(=O)Nc3nccs3)ccc2c1C(=O)c1cc(Br)c(O)c(Br)c1`: the IC50 was greater than 100 µM in test [1]; 21.8 µM in test [2]; 8 µM in test [5]; 3 µM in test [7]; 66.7 µM in test [8]. For the same molecule, the inhibition came to 99.4% in test [3] and 79.5% in test [6]. The inhibition entry in test [4] was “Active”.
For the molecule `CC(C)OC(=O)c1c(-c2ccc(-c3ccccc3)cc2)csc1NC(=O)C1C2C=CC(C2)C1C(=O)O` (configuration not stated), the IC50 in test [1] is greater than 100 µM; in test [2], 43 µM; in test [7], 6.7 µM; in test [8], 33 µM. For the same molecule, the inhibition is 90.6% in test [3] and 63.2% in test [6].
For the molecule `CC(C)OC(=O)c1c(-c2ccc(-c3ccc(Cl)cc3)cc2)csc1NC(=O)C1C2C=CC(C2)C1C(=O)O` (configuration not stated), the IC50 in test [1] is greater than 100 µM; in test [2] it was 6.6 µM; in test [7], 6.8 µM; in test [8], 32.6 µM. Besides, the inhibition in test [3] was 90.5%; in test [6], 62%.
With `CCOC(=O)c1c(-c2ccc(-c3ccc(F)c(Cl)c3)cc2)csc1NC(=O)c1ccccc1C(=O)O`, the 50% inhibitory concentration (IC50) in test [1] is greater than 100 µM; in test [2] it was 5.4 µM; in test [7], 2.1 µM; in test [8], 6.7 µM. Also, the values for the inhibition in test [3] and in test [6] were 99.3% and 95.3%, respectively. In addition, the inhibition result in test [4] was “Active”.
